LANA DNA inh: inhibitors of KSHV C-LANA binding to DNA, primary screen, biochemical, fluorescence polarization, FAM-LBS DNA, MBP-C-LANA, single point. Kaposi's sarcoma herpesvirus LANA C-terminal domain (residues 932-1162) DNA binding. inhibition, % at 9 µM. 340,000 compounds, 0.078% hits. AID 504423, 2011;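 active = highest replicate inhibition at or above 60% at 9 µM, even if other replicates fall short; inactive = all replicates below 60% inhibition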;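 also: 0% = neutral control wells and 100% = 4 µM acridine orange control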
Keap1-Nrf2 PPI: Keap1-Nrf2 protein-protein interaction inhibitors, primary screen, biochemical, fluorescence polarization, single point. 340,000 compounds, 0.15% hits. Keap1 Kelch-Nrf2 peptide fluorescence polarization, 1536-well. AID 504523, 2011. Kelch-like ECH-associated protein 1 (Homo sapiens), Q14145. inhibition, % at 9.4 µM; in the data active = inhibition above about 12%;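 also: human Keap1 Kelch domain with fluorescein labeled Nrf2 9mer peptide probe; 0% = neutral control wells and 100% = peptide positive control; higher means more block of Keap1 binding to Nrf2 peptide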
CAL PDZ FP-1: CAL PDZ peptide-binding inhibitors, primary screen, biochemical, fluorescence polarization, Cer-tagged CAL PDZ, HTS. AID 504414, 2011. inhibition, % at 20 µM. 330,000 compounds, 0.02% hits. purified CAL PDZ, TMR-peptide fluorescence polarization, 1 h;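 active = highest replicate inhibition of at least 40%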;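 also: plate controls were DMSO neutral control wells for no effect and unlabeled competitor peptide control wells for full effect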
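Test system: purified CerCALP PDZ construct; Compound dosing: one concentration, 20 µM compound; Also added: TMR-labelled reporter peptide T*-PRC34 bound in PDZ groove; Read-out: inhibition from polarization loss; Controls: unlabelled peptide and DMSO controls; Signal: FP readout, S and P plane fluorescence; Incubation: 1 h at RT.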
LANA-H2B inh: blockers of LANA interaction with H2A/H2B – biochemical, FP readout, HTS, primary screen; Protein LANA1 (Human herpesvirus 8 type P (isolate GK18)), Q9QR71; cell-free LANA-H2A/H2B peptide, fluorescence polarization; inhibition, % (concentration not given with the values); 320,000 compounds, 0.6% hits; in the data active = inhibition mostly above about 10%, no sharp cut-off; inactive = mostly below about 6.7%
CAL PDZ FP-2: untagged CAL PDZ binding inhibitors, primary screen, biochemical, fluorescence polarization, HTS; Golgi-associated PDZ and coiled-coil motif-containing protein (Homo sapiens), Q9HD26; purified CAL PDZ, TMR-peptide fluorescence polarization, 1 h; inhibition, % at 24.9 µM; 300,000 compounds, 0.92% hits; AID 602252, 2012;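 active = mean inhibition of at least 30% with at least half of replicates also reaching 30%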;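 also: 0% = DMSO neutral control and 100% = excess unlabeled competitor peptide PRC23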
CaV13 ICDI inh: Disruptors of the CACNA1D IQ motif to Ca2+-dependent inactivation inhibitor domain association, primary screening, Förster resonance energy transfer in intact living …; HEK cells, CFP/YFP FRET ICDI-IQ, plate reader, 10 min; percent FRET-ratio fall versus neutral wells; inhibition, % at 12.3 µM; 340,000 compounds, 0.098% hits;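 active = mean replicate inhibition of at least 30% and at least 1% of replicates passing that level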;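 also: 0% = median of the neutral control wells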
Keap1 Kelch bind: Keap1 Kelch domain binders by thermal stabilisation, dose response, biophysical, thermal shift, RT-PCR instrument, cherry-pick; shares compounds with Keap1-Nrf2 PPI; delta Tm; hits give high values; max delta Tm, degrees C; 400 compounds, 8% hits; in the data active = max delta Tm above about 0.48 degrees C
Dye-only ctr: Sypro Orange dye melt without protein, dose response, artefact control for Keap1-Nrf2 interaction inhibitor project, biochemical, thermal shift counterscreen, cherry-pick; 140 tested, under 10 active; shares compounds with Keap1-Nrf2 PPI; Sypro Orange dye-only thermal melt, no protein, delta Tm; top dose 26 µM; delta Tm, degrees C (no concentration beside the values);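 active = at highest dose tested, delta Tm positive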
Active calls of the source: *; / = not tested or not shown. Rows were chosen to be rich in hits. Some 1.5% of all compounds tested hit in one or more screens of this group.

SMILES | LANA DNA inh | Keap1-Nrf2 PPI | CAL PDZ FP-1 | LANA-H2B inh | CAL PDZ FP-2 | CaV13 ICDI inh | Keap1 Kelch bind | Dye-only ctr
O=c1[nH]c(O)c(N=Nc2ccc(SC(F)F)cc2)c(=O)[nH]1 | 0 | -5 | 0 | 4 | 4 | -27 | / | /
C=CCn1c(O)c(C(C)=Nc2ccc(C(=O)O)cc2)c(=O)[nH]c1=O | 0 | 0 | 0 | 1 | 82* | -7 | / | /
CCc1cc(=O)[nH]c(SCCCF)n1 | -2 | 6 | 0 | 1 | 3 | 16 | / | /
CC1(O)CCN2C(=O)CCc3cccc1c32 (stereo not given) | 26 | 44* | 1 | 12* | / | -18 | -0.09 | /
CCN(CC)N=O | -1 | -10 | -1 | 3 | -2 | / | / | /

Screening results deposited in PubChem BioAssay by Broad Institute.
